Measured values gathered from unrelated publications.
Lines come from different studies, so protocols differ.
Cell line: NCI-H460
Read-out: cell growth or viability

Compound | technique | concentration | time | quantity | value
O=c1cc(OCc2cc(-c3ccccc3)no2)c2ccccc2o1 | MTS | – | 72 h | IC50 | > 100 µM
CCCCCCCCCCCCCCCCCCOc1ccccc1CC(=O)OCC[N+](C)(C)C | SRB | 10 µM | – | inhibition | 86.5%
COc1ccc(NC(=O)Nc2ccc(-c3cn(Cc4ccc(Br)cc4)nn3)cc2)cc1 | CCK-8 | 50 µM | 72 h | viability | 86.6%
N#Cc1ccc(-c2cc(CNc3cccc4cccnc34)on2)cc1 | MTS | – | 72 h | IC50 | > 100 µM
CCCCCCCCCCCCCCCCCCOc1ccccc1CC(=O)OCC[N+]1(C)CCOCC1 | SRB | 10 µM | – | inhibition | 30.8%
Cc1ccccc1Cn1cc(-c2cccc(NC(=O)Nc3ccc(F)cc3)c2)nn1 | CCK-8 | 50 µM | 72 h | viability | 72.6%
CCCCCCCCCCCCCCCCCCOc1cccc(CC(=O)OCC[N+]2(C)CCCCC2)c1 | SRB | 10 µM | – | inhibition | 0.88%
FC(F)(F)c1cc(OCc2cc(-c3ccccc3)no2)c2ccccc2n1 | MTS | – | 72 h | IC50 | > 100 µM
Cc1nc(NC(=O)N2CCC[C@H]2C(N)=O)sc1-c1ccnc(C(C)(C)C(F)(F)F)c1 | ATP luminescence | – | 5 days | EC50 | 35.1 µM
O=C(CSc1nc2ccccc2s1)N/N=C/c1ccc(OCC(=O)Nc2cccc(Br)c2)cc1 | MTS | – | 72 h | IC50 | 32.1 µM
CCCCCCCCCCCCCCCCCCOc1ccccc1CC(=O)OCCC[N+](C)(C)C | SRB | 10 µM | – | inhibition | 19.9%
c1ccc(-c2cc(CNc3cccc4cccnc34)on2)cc1 | MTS | – | 72 h | IC50 | > 100 µM
O=C(CSc1nc2ccccc2s1)N/N=C/c1ccc(OCC(=O)Nc2ccc([N+](=O)[O-])cc2)cc1 | MTS | – | 72 h | IC50 | > 100 µM
N#Cc1ccc(-c2cc(COc3cc(C(F)(F)F)nc4ccccc34)on2)cc1 | MTS | – | 72 h | IC50 | > 100 µM
COc1ccc(NC(=O)NCc2cn(Cc3ccc(Cl)cc3)nn2)cc1 | CCK-8 | 50 µM | 72 h | viability | 91.8%
CCCCCCCCCCCCCCCCCCOc1cccc(CC(=O)OCC[N+]2(C)CCOCC2)c1 | SRB | 10 µM | – | inhibition | 1%
FC(F)(F)c1cc(OCc2cc(-c3ccccn3)no2)c2ccccc2n1 | MTS | – | 72 h | IC50 | > 100 µM
COc1ccc(NC(=O)Nc2cccc(-c3cn(Cc4ccc(C)cc4)nn3)c2)cc1 | CCK-8 | 50 µM | 72 h | viability | 102%
COc1cc([C@@H]2c3cc4c(cc3[C@@H](O[C@@H]3O[C@@H]5CO[C@@H](C)O[C@H]5[C@H](O)[C@H]3O)[C@H]3COC(=O)[C@H]23)OCO4)cc(OC)c1O | MTS | – | 72 h | IC50 | 0.69 µM
CCCCCCCCCCCCCCCCCCOc1ccccc1CC(=O)OCC[N+]1(C)CCCCC1 | SRB | 10 µM | – | inhibition | 37.8%
O=C(CSc1nc2ccccc2s1)N/N=C/c1ccc(OCC(=O)Nc2cccc(Cl)c2)cc1 | MTS | – | 72 h | IC50 | 29.6 µM
COc1ccc(NC(=O)NCc2cn(Cc3ccc(C)cc3)nn2)cc1 | CCK-8 | 50 µM | 72 h | viability | 95.5%
CCCCCCCCCCCCCCCCCCOc1ccccc1CC(=O)OCC[N+](CC)(CC)CC | SRB | 10 µM | – | inhibition | 65.4%
COc1ccc(NC(=O)Nc2cccc(-c3cn(Cc4ccc(Cl)cc4)nn3)c2)cc1 | CCK-8 | 50 µM | 72 h | viability | 104%
CCCCCCCCCCCCCCCCCCOc1ccc(CC(=O)OCCC[N+](C)(C)C)cc1 | SRB | 10 µM | – | inhibition | 26.7%
COc1ccc(NC(=O)NCc2cn(Cc3ccc(Br)cc3)nn2)cc1 | CCK-8 | 50 µM | 72 h | viability | 77.1%
Clc1ccc(-c2cc(CNc3cccc4cccnc34)on2)c(Cl)c1 | MTS | – | 72 h | IC50 | > 100 µM
